Test results as given in PMC3913215 (Molecular microbiology, 2009).

Columns and labels:
[1] = system: N-terminal truncations of AgrC-I; assay: β-lactamase reporter assay, N-terminally truncated AgrC-I alone; type: cell-based, S. aureus; settings: two truncated sensor domains, expressed alone (Figure S5A)
AgrC-I N339D = assay: β-lactamase reporter assay, AgrC-I N339D; type: cell-based, S. aureus; settings: N-box mutant; varying concentrations of synthetic AIP
[2] = system: AgrC-IHis / AgrC-IΔ1-135, Kin; assay: β-lactamase reporter assay, AgrC-IHis / truncated AgrC-IΔ1-135, Kin; type: cell-based, S. aureus; settings: full-length AgrC-IHis with AgrC-IΔ1-135, Kin (Figure S5B)
AgrC-I G396A = assay: β-lactamase reporter assay, AgrC-I G396A; type: cell-based, S. aureus; settings: individual G-box glycine mutant; varying concentrations of synthetic AIP
AgrC-I-GFP = assay: β-lactamase reporter assay, AgrC-I-GFP; type: cell-based, S. aureus; settings: C-terminal GFP fusion (Figure S2)
AgrC-I G394A = assay: β-lactamase reporter assay, AgrC-I G394A; type: cell-based, S. aureus; settings: individual G-box glycine mutant; varying concentrations of synthetic AIP
AgrC-IHis / AgrC-IKin = assay: β-lactamase reporter assay, activation of co-expressed AgrC-IHis / AgrC-IKin; type: cell-based, S. aureus; settings: co-expressed mutants
How it was run: (§1)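 Agr-deficient S. aureus RN10829 derivatives lacking AIP production, carrying a chromosomal P3-blaZ fusion and agrP2-driven plasmid agrC (compatible plasmids for co-expression), grown to mid-exponential phase in CYGP or MH broth at 37 °C with shaking. Cells were plated and given increasing synthetic AIP. β-Lactamase was read by nitrocefin initial velocity as percent maximal activation. EC50 came from a four-parameter logistic fit. Two or three replicates.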

[3] = system: AgrC-ISensor (T104V, S107A, S116I); settings: mutations in second extracellular loop; ref Geisinger et al., 2008; cited from earlier work
WT AgrC-II = assay: β-lactamase reporter assay, WT AgrC-II; type: cell-based, S. aureus; settings: read-out: EC50 (no activation); P3-blaZ reporter cells, nitrocefin method
How it was run: as §1

AgrC-IHis (H239Q) = assay: β-lactamase reporter assay, AgrC-IHis; type: cell-based, S. aureus; settings: H-box mutant; varying concentrations of synthetic AIP (Figure S1)
How it was run: as §1

[4] = system: AgrC-ISensor, His / AgrC-ISensor, Kin; assay: β-lactamase reporter assay, co-expressed AgrC-ISensor, His / AgrC-ISensor, Kin; type: cell-based, S. aureus
How it was run: as §1

[5] = system: AgrC-IHis / AgrC-ISensor, Kin; assay: β-lactamase reporter assay, activation of AgrC-IHis / AgrC-ISensor, Kin; type: cell-based, S. aureus; settings: Kin combined with AgrC-IHis versus AgrC-ISensor, His
AgrC-II = settings: background statement, no reference at the place; cited from earlier work

With AIP-I the “activation by AIP-I” value [1] was “None of the resulting dimers, with two truncated sensor domains, displayed significant activity”, the receptor activation (AgrC-I N339D) was “only partially reduced receptor activation” and the “activation by AIP-I” value [2] was “significant activity”. The “maximal activation relative to full-length complementary pair” value [2] was “only a third of that observed for the full-length complementary pair”, the receptor activation (AgrC-I G396A) was “weaker activation than that seen with AgrC-I N339D” and the “receptor activation compared to WT” value (AgrC-I-GFP) was “only slightly decreased compared to the WT receptor”. For the same substance, the receptor activation (AgrC-I G394A) was “weaker activation than that seen with AgrC-I N339D”, the “maximal activity compared to WT AgrC” value (AgrC-IHis / AgrC-IKin) was “moderately reduced compared to WT AgrC” and the “reduction in sensitivity to AIP-I” value [3] was “about 50 -fold”. The EC50 (WT AgrC-II) was greater than 10 µM, the receptor activation (AgrC-IHis (H239Q)) was “completely inactive” and the “reduction in activity compared with WT sensor domains” value ([4]; AgrC-ISensor, His / AgrC-ISensor, Kin versus WT sensor domains) was “over 150 -fold”. The EC50 ([4]; co-expressed mutants, both sensor domains mutated) was 6.1 µM, the “increase in activation by AIP-I” value [5] was “approximately 30 -fold” and the “antagonism of AgrC-II” value (AgrC-II) was “potent cross-group inhibitors”.
